Assay results reported in ChEMBL document CHEMBL4725234, “Structure-activity relationship analyses of fusidic acid derivatives highlight crucial role of the C-21 carboxylic acid moiety to its anti-mycobacterial activity” (Bioorg Med Chem, 2020).
Values after ≈ are worked out from the molar mass of the structure shown.

Tested on: Mycobacterium tuberculosis
Test: Antimycobacterial activity against Mycobacterium tuberculosis H37Rv
Format: functional
Summary of the method: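 Drug-sensitive M. tuberculosis H37Rv grown in a glycerol-containing medium; MIC99 is the minimum concentration that inhibits growth of 99% of the bacterial population.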

Compound: CCCCC(=O)O[C@@H]1CC[C@@]2(C)[C@@H](CC[C@@]3(C)[C@H]2[C@H](O)C[C@H]2/C(=C(\CCC=C(C)C)C(=O)NN)[C@@H](OC(C)=O)C[C@@]23C)[C@@H]1C
- MIC99: 62.5 µM (≈ 38.4 µg/mL)

Compound: CC(=O)O[C@H]1C[C@@]2(C)[C@@H](C[C@@H](O)[C@H]3[C@@]4(C)CC[C@@H](OC(=O)c5ccc(Br)cc5)[C@@H](C)[C@@H]4CC[C@@]32C)/C1=C(\CCC=C(C)C)C(=O)O
- MIC99: > 125 µM

Compound: CC(=O)O[C@H]1C[C@@]2(C)[C@@H](C[C@@H](O)[C@H]3[C@@]4(C)CC[C@@H](O)[C@@H](C)[C@@H]4CC[C@@]32C)/C1=C(\CCC=C(C)C)C(=O)NCCN1CCOCC1
- MIC99: > 125 µM

Compound: CC(=O)O[C@H]1C[C@@]2(C)[C@@H](C[C@@H](O)[C@H]3[C@@]4(C)CC[C@@H](O)[C@@H](C)[C@@H]4CC[C@@]32C)/C1=C(\CCC=C(C)C)C(=O)N/N=C/c1ccncc1
- MIC99: 20 µM (≈ 12.4 µg/mL)

Compound: CC(=O)O[C@H]1C[C@@]2(C)[C@@H](C[C@@H](O)[C@H]3[C@@]4(C)CC[C@@H](O)[C@@H](C)[C@@H]4CC[C@@]32C)/C1=C(\CCC=C(C)C)C(=O)N/N=C/c1cccnc1
- MIC99: 20 µM (≈ 12.4 µg/mL)

Compound: CC(=O)O[C@H]1C[C@@]2(C)[C@@H](C[C@@H](O)[C@H]3[C@@]4(C)CC[C@@H](O)[C@@H](C)[C@@H]4CC[C@@]32C)C1=O
- MIC99: > 125 µM

Compound: COc1ccc(S(=O)(=O)NC(=O)/C(CCC=C(C)C)=C2\[C@@H](OC(C)=O)C[C@@]3(C)[C@H]2C[C@@H](O)[C@H]2[C@@]4(C)CC[C@@H](O)[C@@H](C)[C@@H]4CC[C@@]23C)cc1
- MIC99: 31.3 µM (≈ 21.5 µg/mL)

Compound: CO/N=C1\CC[C@@]2(C)[C@@H](CC[C@@]3(C)[C@H]2[C@H](O)C[C@H]2/C(=C(\CCC=C(C)C)C(=O)O)[C@@H](OC(C)=O)C[C@@]23C)[C@@H]1C
- MIC99: 20 µM (≈ 10.9 µg/mL)

Compound: CC(=O)O[C@H]1C[C@@]2(C)[C@@H](C[C@@H](O)[C@H]3[C@@]4(C)CC[C@@H](OC(=O)c5ccc(C(F)(F)F)cc5)[C@@H](C)[C@@H]4CC[C@@]32C)/C1=C(\CCC=C(C)C)C(=O)O
- MIC99: > 125 µM

Compound: CC(=O)O[C@H]1C[C@@]2(C)[C@@H](C[C@@H](O)[C@H]3[C@@]4(C)CC[C@@H](O)[C@@H](C)[C@@H]4CC[C@@]32C)/C1=C(\CCC=C(C)C)C(=O)N1CCC(O)CC1
- MIC99: 40 µM (≈ 24 µg/mL)

Compound: CC(=O)O[C@H]1C[C@@]2(C)[C@@H](C[C@@H](O)[C@H]3[C@@]4(C)CC[C@@H](OC(=O)c5ccncc5)[C@@H](C)[C@@H]4CC[C@@]32C)/C1=C(\CCC=C(C)C)C(=O)O
- MIC99: 31.3 µM (≈ 19.5 µg/mL)

Compound: CC(=O)O[C@H]1C[C@@]2(C)[C@@H](C[C@@H](OC(C)=O)[C@H]3[C@@]4(C)CC[C@@H](OC(C)=O)[C@@H](C)[C@@H]4CC[C@@]32C)/C1=C(\CCC=C(C)C)C(=O)O
- MIC99: 52.5 µM (≈ 31.5 µg/mL)

Compound: CC(=O)O[C@H]1C[C@@]2(C)[C@@H](C[C@@H](O)[C@H]3[C@@]4(C)CC[C@@H](OC(=O)c5ccc([N+](=O)[O-])cc5)[C@@H](C)[C@@H]4CC[C@@]32C)/C1=C(\CCC=C(C)C)C(=O)O
- MIC99: > 125 µM

Compound: CC(=O)O[C@H]1C[C@@]2(C)[C@@H](C[C@@H](O)[C@H]3[C@@]4(C)CC[C@@H](OC(=O)c5ccc(C)cc5)[C@@H](C)[C@@H]4CC[C@@]32C)/C1=C(\CCC=C(C)C)C(=O)O
- MIC99: 31.3 µM (≈ 19.9 µg/mL)

Compound: CO[C@H]1/C=C/O[C@@]2(C)Oc3c(C)c(O)c4c(O)c(c(/C=N/N5CCN(C)CC5)c(O)c4c3C2=O)NC(=O)/C(C)=C\C=C\[C@H](C)[C@H](O)[C@@H](C)[C@@H](O)[C@@H](C)[C@H](OC(C)=O)[C@@H]1C [RIFAMPIN]
- MIC99: 0.005 µM (≈ 0.00411 µg/mL)

Compound: CC(=O)O[C@H]1C[C@@]2(C)[C@@H](C[C@@H](O)[C@H]3[C@@]4(C)CC/C(=N\OCc5ccccc5)[C@@H](C)[C@@H]4CC[C@@]32C)/C1=C(\CCC=C(C)C)C(=O)O
- MIC99: 40 µM (≈ 24.8 µg/mL)

Compound: CCCCCCCCCC(=O)O[C@@H]1CC[C@@]2(C)[C@@H](CC[C@@]3(C)[C@H]2[C@H](O)C[C@H]2/C(=C(\CCC=C(C)C)C(=O)O)[C@@H](OC(C)=O)C[C@@]23C)[C@@H]1C
- MIC99: > 125 µM
